MC4R antagonist – blocks human MC4R cAMP signaling; MC4R-expressing cells, MTII-stimulated cAMP, LANCE TR-FRET; 0.48% of 360,000 active; inhibition, % at 6.5 µM;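 active = inhibition above its plate's cutoff, the mean of tested wells on that plate plus 3 SD, cut at about 29% in these data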
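material = U2OS cells stably expressing human melanocortin 4 receptor (MC4R) | also added = Melanotan II challenge | dosing = single nominal compound dose of 6.5 µM | detection = TR-FRET with Eu-cAMP and labeled anti-cAMP, 671 nm | replication = singlicate | timing = compound 30 min, challenge 1 h, detection 1 h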
MC4R barr agon – agonists of human melanocortin 4 receptor (MC4R) beta-arrestin. 0.98% of 360,000 active. U2OS MC4R beta-arrestin complementation, luminescence; percent of melanotan II response, DMSO zero. activation, % at 8.9 µM. P32245;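 active = activation above a per-plate cutoff, the mean activation of sample wells on that plate plus 3 SD, cut at about 8% in these data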
HTR2A ag – activates the mouse 5-HT2A serotonin receptor. AID 624169. P35363. 0.66% of 360,000 active. CHO-K1 mHTR2A beta-arrestin complementation, luminescence; percent of 30 µM serotonin response. activation, % at 7.6 µM;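 active = activation above a run cutoff, the mean activation of all tested compounds plus 3 SD, cut at about 14% in these data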
EBI2 block – antagonists of human EBI2 receptor | EBI2 beta-arrestin recruitment, luminescence, 7a,25-OHC stimulated | AID 651636 | 0.81% of 360,000 active | P32249 | inhibition, % at 5 µM; in the data active = inhibition above about 38%;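 also: enzyme fragment complementation signal reports receptor beta-arrestin coupling in cells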
MOR ag counter – OPRM1 agonism in mouse HTR2A counterscreen | shares compounds with HTR2A ag | U2OS OPRM1 beta-arrestin PathHunter, luminescence; DMSO 0%, DAMGO 9.3 µM 100% | activation, % at 9.3 µM | 5.3% of 2,300 active;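 active = mean activation above the mean of DMSO-only wells plus 3 SD, cut at about 0.5% in these data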
Target sequence (P35372 whole entry, looked up): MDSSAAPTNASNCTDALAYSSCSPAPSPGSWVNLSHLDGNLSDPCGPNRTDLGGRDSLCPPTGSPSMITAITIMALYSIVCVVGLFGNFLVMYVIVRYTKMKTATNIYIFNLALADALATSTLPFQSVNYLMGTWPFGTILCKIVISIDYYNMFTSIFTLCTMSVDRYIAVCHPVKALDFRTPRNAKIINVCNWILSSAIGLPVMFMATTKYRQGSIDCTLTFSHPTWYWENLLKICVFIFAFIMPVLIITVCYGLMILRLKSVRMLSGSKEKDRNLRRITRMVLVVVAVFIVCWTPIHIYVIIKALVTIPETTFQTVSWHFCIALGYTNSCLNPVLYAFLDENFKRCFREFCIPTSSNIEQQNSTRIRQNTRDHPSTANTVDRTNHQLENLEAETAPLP
HTR2A ag conf – confirmation of mouse HTR2A serotonin receptor agonists; AID 624381; 19% of 2,300 active; shares compounds with HTR2A ag; activation, % at 7.6 µM; CHO-K1 PathHunter beta-arrestin recruitment, luminescence; DMSO 0%, 30 µM serotonin 100%;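 active = mean activation across triplicates above the hit threshold derived in the original primary screen, cut at about 15% in these data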
Numbers stand for hits; n = inactive; x = no result shown. Hits are enriched below; roughly 2.8% of the tested compounds scored in any of these assays.

SMILES	MC4R antagonist	MC4R barr agon	HTR2A ag	EBI2 block	MOR ag counter	HTR2A ag conf
COc1cccc(OCc2cc(C(=O)NCC3CCCCC3)no2)c1	n	n	n	n	x	x
COC(=O)c1ccccc1NC(=O)N1CCCC1	n	n	n	n	x	x
Cc1cc(=O)oc2cc(OCC(=O)NCCc3c[nH]c4ccc(F)cc34)ccc12	n	n	n	n	x	x
CN(C)C(=O)c1snnc1-c1ccccc1	n	n	18	n	n	n
CCCNC(=O)c1noc2c1CCc1ccccc1-2	n	n	n	n	x	x
O=C(NC(=S)Nc1ccc(NC(=O)c2cccs2)cc1)c1ccco1	n	n	n	n	x	x
COCc1c(C(=O)NCC(c2ccco2)N2CCCC2)oc2ccccc12 (configuration not stated)	n	n	n	n	x	x
CCN(CC)c1ncnc2c1ncn2[C@H]1CN(Cc2ccccc2)C[C@@H](COC(C)=O)O1	n	n	n	n	x	x
COc1ccc(NC(=O)Cn2nnc(C(=O)NCc3cccc(OC)c3)c2N)cc1	n	n	n	n	x	x
COc1ccc2nc(NC(=O)c3ccoc3C)sc2c1	n	n	23	n	n	n
Cc1ccc(CN(C)C(=O)c2c(C)nn(-c3ccccc3)c2C)cc1	n	n	n	n	x	x
CC1=C(C(=O)OCc2ccccc2)C(c2ccccc2Br)NC(=O)N1 (configuration not stated)	n	n	29	n	n	23
COc1cc(-c2nc(-c3ccc(NC(=O)c4ccc(Br)o4)cc3)no2)cc(OC)c1OC	n	n	n	n	x	x
Cc1oc(-c2ccc(Cl)cc2)nc1CS(=O)CC(=O)NCCCN1CCCC(C)C1 (configuration not stated)	n	n	17	n	n	n
CC(=O)OC1C=CCC2C(=O)c3cccc(O)c3C(O)C12 (configuration not stated)	n	n	16.7	n	n	n
COc1ccc(CCN2CC(C(=O)NCCCn3nc(C)cc3C)CCC2=O)cc1 (configuration not stated)	n	n	18.3	n	n	n
COC(=O)c1ccc(COc2ccc(/C=C(\C#N)c3nc4ccccc4[nH]3)cc2OC)o1	n	n	n	n	x	x
COc1cccc(-c2n[nH]nc2C2=CC(=O)C[C@H](c3ccc(F)cc3)C2)c1	n	n	22	n	n	n
Cc1cccc(C(=O)Nc2ccc(S(=O)(=O)N3CCOCC3)cc2)c1[N+](=O)[O-]	n	n	n	n	x	x
Cn1c(Cc2cccs2)nnc1SCC(=O)Nc1ccc(F)cc1F	n	n	14.6	n	n	n
COc1ccc(OC)c(CN2C(=O)c3ccccc3C2c2nnnn2-c2ccc3c(c2)OCCO3)c1 (configuration not stated)	x	x	n	n	x	x
NC(=S)NN=Cc1nccc2c(C(F)(F)F)cccc12	n	n	n	n	x	x
C=C1C(=O)OC2C1C(OC(=O)C(C)=CC)CC(=C)C1C(O)C3OC3(C)C21O (configuration not stated)	n	n	16	n	n	n
Cc1ccc(C2CC(c3ccccc3)=NN2C(=O)CSc2nnc(-c3ccncc3)n2C)o1 (configuration not stated)	n	n	n	n	x	x
COc1ccc(-c2cnc3c(NC=O)cc(-c4ccc(C(=O)N5CCOCC5)cc4)cn23)cc1OC	n	n	17	n	n	n
SMILES	MC4R antagonist	MC4R barr agon	HTR2A ag	EBI2 block	MOR ag counter	HTR2A ag conf
O=C(c1cccc(Cl)c1)N1CCN(S(=O)(=O)c2ccc(Cl)s2)CC1	n	n	16	n	n	n
O=C(CN1C(=O)NC(Cc2ccccc2)C1=O)Nc1ccccc1OC(F)F (configuration not stated)	n	n	17.6	n	n	n
COc1cccc(-c2cnc(C(O)c3c(C)cc(C)cc3C)[nH]2)c1 (configuration not stated)	n	n	n	n	x	x
O=C1C=C(c2ccc(F)cc2OCc2ccccc2)C[C@@H](c2ccc(F)cc2)C1	n	n	16	n	n	n
C[C@@H]1CN([C@H](C)CO)C(=O)c2cc(C#C[C@@H](C)O)cnc2O[C@H]1CN(C)C(=O)c1ccc(F)cc1	n	n	n	n	x	x
COc1ccc(NC(=O)N2CCC(C(=O)c3ccc4c(c3)OCCO4)CC2)cc1	n	n	17	n	n	n
Cc1ccc(CNC(=O)Cn2nnc(C(=O)Nc3cccc(C)c3C)c2N)cc1	n	n	n	n	x	x
CC(NC(=O)Cn1cccc1)c1ccccc1 (configuration not stated)	n	n	n	n	x	x
O=C(CSc1nc(=O)n(Cc2ccccn2)c2c1CCC2)Nc1ccc(F)cc1F	n	n	n	n	x	x
CC1CN(CC(=O)NCc2ccccc2)CC(C)O1 (configuration not stated)	n	n	14.8	n	n	n
CCCCN1C(=O)C(CC(=O)NCc2cccc3ccccc23)CC(C(=O)N2CCOCC2)=C1C (configuration not stated)	n	n	15	n	n	n
CC(C)(C)OC(=O)CC[C@@H](C(=O)NCCCCCCCCCCC(=O)N1CCN(C(=O)OC(C)(C)C)CC1)n1cc(CCCCCNC(=O)OC(C)(C)C)nn1	n	n	n	n	x	x
Cc1ccc(C(=O)NCCN2CCN(C(=O)c3ccc(C)c(C)c3)CC2)cc1C	n	n	n	n	x	x
Cc1ccc(C(=O)N[C@H](C(=O)Nc2ccc(N3CCOCC3)cc2)C(C)C)cc1	n	n	n	n	x	x
NC(=O)Cn1nc(C(F)(F)F)c2c1CCCC2	n	n	40.0	n	n	n
O=C(COC(=O)Cc1c(Cl)cccc1Cl)NCc1ccccc1	n	n	n	n	x	x
CSc1nc(C)c(C(=O)Nc2ccccc2)c(-c2ccco2)c1C#N	n	n	16.1	n	n	n
CCOc1ccc(NC(=O)CCN2CCN(c3ccccc3F)CC2)cc1	n	n	21	n	n	45
CC1=C(C(=O)N2CCOCC2)CC(CC(=O)NCCCCc2ccccc2)C(=O)N1Cc1ccc(F)cc1 (configuration not stated)	n	n	n	n	x	x
Cc1c(C(=O)Nc2ccc(S(=O)(=O)N3CCOCC3)cc2)cccc1[N+](=O)[O-]	n	n	19.2	n	n	n
COc1ccc(C)cc1NC(=O)CCN1CCN(c2ccccc2F)CC1	n	n	18	n	n	57
Cc1ccnc(NC(=O)C2CCN(S(=O)(=O)c3ccc(C)c(C)c3)CC2)c1	n	n	n	n	x	x
O=C(Nc1ccc(-c2n[nH]c(=S)o2)cc1)c1ccccc1Cl	n	n	17	n	n	n
CC(C)(C)OC(=O)NCCCCCc1cn([C@@H](CO)C(=O)NCCCCCCCCCCC(=O)N2CCN(C(=O)OC(C)(C)C)CC2)nn1	n	n	14.9	n	n	18.9

Source: PubChem
